Source: ChEMBL document CHEMBL3865784 (Eur J Med Chem, 2016)
The source made the active and inactive calls. The calls are words filed in the database; no cut-off is given here.

Columns and labels:
[1] = Cytotoxicity against human MDA-MB-435 cells overexpressing NQO1 assessed as reduction in cell viability after 72 hrs by MTT assay; format: functional, cell-based; conditions: MDA-MB-435, 72 h
Outline: (§1)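 Cancer lines from NCI, grown in RPMI 1640 with 10% FBS, 2 mM L-glutamine, penicillin/streptomycin, 37 °C, 5% CO2; seeded 0.1 × 10^6 cells/well (HL-60) or 0.7 × 10^5 cells/well (solid tumours). Compounds in DMSO, final 0.1% v/v; DMSO vehicle as negative control.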

[2] = Cytotoxicity against NQO1-deficient chinese hamster V79 cells assessed as reduction in cell viability after 72 hrs by MTT assay; format: toxicity, cell-based, Cricetulus griseus; conditions: v79
PC-3 [3] = experiment: Selectivity index, ratio of IC50 for NQO1-deficient human PBMC to IC50 for human PC3 cells overexpressing NQO1
Outline: (§2)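 Selectivity index is IC50 in the normal cells divided by IC50 in the cancer line. Normal cells: V79 and L929 in DMEM, PBMC in RPMI with phytohaemagglutinin. Cancer lines in RPMI with 10% FBS, seeded at 0.1 × 10^6 (HL-60) or 0.7 × 10^5 cells/well (solid tumors). Absorbance 550 nm; nonlinear regression.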

OVCAR-8 [4] = experiment: Selectivity index, ratio of IC50 for NQO1-deficient chinese hamster V79 cells to IC50 for human OVCAR8 cells overexpressing NQO1
Outline: as §2, with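 “line. All IC50s come from 72 h MTT assays.” for “line.”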

SF-295 [5] = experiment: Selectivity index, ratio of IC50 for NQO1-deficient human PBMC to IC50 for human SF295 cells overexpressing NQO1; outline: as §2
V79 [6] = experiment: Selectivity index, ratio of IC50 for NQO1-deficient chinese hamster V79 cells to IC50 for human MDA-MB-435 cells overexpressing NQO1; outline: as §2
OVCAR-8 [7] = experiment: Selectivity index, ratio of IC50 for NQO1-deficient human PBMC to IC50 for human OVCAR8 cells overexpressing NQO1
Outline: as §2, with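 “line. All IC50s come from 72 h MTT assays.” for “line.”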

V79 [8] = experiment: Selectivity index, ratio of IC50 for NQO1-deficient chinese hamster V79 cells to IC50 for human PC3 cells overexpressing NQO1; outline: as §2
L929 [9] = experiment: Selectivity index, ratio of IC50 for NQO1-deficient mouse L929 cells to IC50 for NQO1-deficient human HL60 cells; format: functional; outline: as §2
L929 [10] = experiment: Selectivity index, ratio of IC50 for NQO1-deficient mouse L929 cells to IC50 for human PC3 cells overexpressing NQO1; outline: as §2
[11] = Cytotoxicity against human OVCAR8 cells overexpressing NQO1 assessed as reduction in cell viability after 72 hrs by MTT assay; format: functional, cell-based; conditions: OVCAR-8, 72 h; outline: as §1
[12] = Cytotoxicity against human SF295 cells overexpressing NQO1 assessed as reduction in cell viability after 72 hrs by MTT assay; format: functional, cell-based; conditions: SF-295, 72 h
Mus musculus = organism: Mus musculus; experiment: Cytotoxicity against NQO1-deficient mouse L929 cells assessed as reduction in cell viability after 72 hrs by MTT assay; format: toxicity, cell-based; conditions: l929
HCT-116 [13] = experiment: Selectivity index, ratio of IC50 for NQO1-deficient mouse L929 cells to IC50 for human HCT116 cells expressing NQO1
Outline: as §2, with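 “line. All IC50s come from 72 h MTT assays.” for “line.”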

L929 [14] = experiment: Selectivity index, ratio of IC50 for NQO1-deficient mouse L929 cells to IC50 for human MDA-MB-435 cells overexpressing NQO1; outline: as §2
HCT-116 [15] = experiment: Selectivity index, ratio of IC50 for NQO1-deficient chinese hamster V79 cells to IC50 for human HCT116 cells expressing NQO1
Outline: as §2, with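 “line. All IC50s come from 72 h MTT assays.” for “line.”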

SF-295 [16] = experiment: Selectivity index, ratio of IC50 for NQO1-deficient chinese hamster V79 cells to IC50 for human SF295 cells overexpressing NQO1; outline: as §2
[17] = Selectivity index, ratio of IC50 for NQO1-deficient human PBMC to IC50 for human MDA-MB-435 cells overexpressing NQO1; outline: as §2
[18] = Cytotoxicity against human PC3 cells overexpressing NQO1 assessed as reduction in cell viability after 72 hrs by MTT assay; format: functional, cell-based; conditions: PC-3, 72 h
L929 [19] = experiment: Selectivity index, ratio of IC50 for NQO1-deficient mouse L929 cells to IC50 for human OVCAR8 cells overexpressing NQO1; outline: as §2
HL-60 [20] = experiment: Selectivity index, ratio of IC50 for NQO1-deficient human PBMC to IC50 for NQO1-deficient human HL60 cells; outline: as §2
[21] = Cytotoxicity against NQO1-deficient human PBMC assessed as reduction in cell viability after 72 hrs by MTT assay; format: toxicity, cell-based; conditions: pbmc
L929 [22] = experiment: Selectivity index, ratio of IC50 for NQO1-deficient mouse L929 cells to IC50 for human SF295 cells overexpressing NQO1; outline: as §2
[23] = Cytotoxicity against NQO1-deficient human HL60 cells assessed as reduction in cell viability after 72 hrs by MTT assay; format: functional, cell-based; conditions: HL-60, 72 h; outline: as §1
HL-60 [24] = experiment: Selectivity index, ratio of IC50 for NQO1-deficient chinese hamster V79 cells to IC50 for NQO1-deficient human HL60 cells; format: functional; outline: as §2
[25] = Cytotoxicity against human HCT116 cells expressing NQO1 assessed as reduction in cell viability after 72 hrs by MTT assay; format: functional, cell-based; conditions: HCT-116, 72 h; outline: as §1
HCT-116 [26] = experiment: Selectivity index, ratio of IC50 for NQO1-deficient human PBMC to IC50 for human HCT116 cells expressing NQO1
Outline: as §2, with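 “line. All IC50s come from 72 h MTT assays.” for “line.”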

PC-3 [27] = experiment: Induction of apoptosis in human PC3 cells assessed as externalization of phosphatidylserine on cell surface by measuring early apoptotic cells at 5 uM after 6 hrs by Annexin-V/FITC/PI staining by flow cytometry (reference value: 0.93 +/- 0.05%); format: functional
[28] = molecular target: NAD(P)H dehydrogenase [quinone] 1 (Homo sapiens) (UniProt P15559); experiment: Activation of NQO1 in human PC3 cells assessed as induction of ROS generation at 5 uM after 1 hr by H2DCFDA probe based flow cytometric analysis; format: cell-based; conditions: PC-3
PC-3 [29] = experiment: Induction of apoptosis in human PC3 cells assessed as externalization of phosphatidylserine on cell surface by measuring late apoptotic cells at 5 uM after 6 hrs by Annexin-V/FITC/PI staining by flow cytometry (reference value: 0%); format: functional
PC-3 [30] = experiment: Induction of apoptosis in human PC3 cells assessed as externalization of phosphatidylserine on cell surface by measuring late apoptotic cells at 5 uM cotreated with NQO1 inhibitor dicoumarol measured after 6 hrs by Annexin-V/FITC/PI staining by flow cytometry (reference value: 0%); format: functional; parameters: scale not given: the % may be the effect or the level left
PC-3 [31] = experiment: Induction of apoptosis in human PC3 cells assessed as externalization of phosphatidylserine on cell surface by measuring early apoptotic cells at 5 uM pretreated with NAC measured after 6 hrs by Annexin-V/FITC/PI staining by flow cytometry (reference value: 0.93 +/- 0.05%); format: functional
PC-3 [32] = experiment: Induction of apoptosis in human PC3 cells assessed as externalization of phosphatidylserine on cell surface by measuring early apoptotic cells at 5 uM cotreated with NQO1 inhibitor dicoumarol measured after 6 hrs by Annexin-V/FITC/PI staining by flow cytometry (reference value: 0.93 +/- 0.05%); format: functional; parameters: scale not given: the % may be the effect or the level left
PC-3 [33] = experiment: Induction of apoptosis in human PC3 cells assessed as externalization of phosphatidylserine on cell surface by measuring late apoptotic cells at 5 uM pretreated with NAC measured after 6 hrs by Annexin-V/FITC/PI staining by flow cytometry (reference value: 0%); format: functional

Sequence of NAD(P)H dehydrogenase [quinone] 1 (Homo sapiens) (P15559 whole entry): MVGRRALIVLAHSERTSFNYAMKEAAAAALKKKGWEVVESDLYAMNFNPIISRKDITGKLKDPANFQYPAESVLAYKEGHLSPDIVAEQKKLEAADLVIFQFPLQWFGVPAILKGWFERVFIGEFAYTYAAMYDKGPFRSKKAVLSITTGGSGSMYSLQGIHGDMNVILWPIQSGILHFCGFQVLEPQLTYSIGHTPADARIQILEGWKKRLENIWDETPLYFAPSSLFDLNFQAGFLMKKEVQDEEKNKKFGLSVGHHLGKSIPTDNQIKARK

| SMILES | IC50 [1] | IC50 [2] | Ratio IC50 (PC-3 [3]) | Ratio IC50 (OVCAR-8 [4]) | Ratio IC50 (V79 [8]) | Ratio IC50 (L929 [9]) | Ratio IC50 (L929 [10]) | IC50 [11] | IC50 [12] | IC50 (Mus musculus) | Ratio IC50 (HCT-116 [13]) | Ratio IC50 (HCT-116 [15]) | IC50 [18] | Ratio IC50 (HL-60 [20]) | IC50 [21] | Ratio IC50 (L929 [22]) | IC50 [23] | Ratio IC50 (HL-60 [24]) | IC50 [25] | Ratio IC50 (HCT-116 [26]) | further results |
| --- | --- | --- | --- | --- | --- | --- | --- | --- | --- | --- | --- | --- | --- | --- | --- | --- | --- | --- | --- | --- | --- |
| [N-]=[N+]=NCC1CC2=C(O1)C(=O)c1ccccc1C2=O (configuration not stated) | 200 nM | 2470 nM | 8.2 | 7 | 6.3 | 6.9 | 5.5 | 350 nM | 350 nM | 2150 nM | 8.9 | 10.2 | 390 nM | 10.3 | 3210 nM | 6.1 | 310 nM | 7.9 | 240 nM | 13.3 | Ratio IC50 (SF-295 [5]): 9.1; Ratio IC50 (V79 [6]): 12.3; Ratio IC50 (OVCAR-8 [7]): 9.1; Ratio IC50 (L929 [14]): 10.7; Ratio IC50 (SF-295 [16]): 7; Ratio IC50 [17]: 16; Ratio IC50 (L929 [19]): 6.1 |
| CC1(C)OC2=C(C(=O)C(=O)c3ccccc32)C1Nc1cccc(-c2cn(C[Se]c3ccccc3)nn2)c1 (configuration not stated) | 230 nM | 1130 nM | 3.6 | 5.6 | 2.9 | 13.4 | 2.4 | 200 nM | 340 nM | 940 nM | 6.7 | 8 | 380 nM | 19.8 | 1390 nM | 2.7 | 70 nM | 16.1 | 140 nM | 9.9 | Activity (PC-3 [27]): 16.61%; Activity [28]: Active; Activity (PC-3 [29]): 3.27%; Ratio IC50 (V79 [6]): 4.9; Ratio IC50 (OVCAR-8 [7]): 6.9; Activity (PC-3 [30]): 0%; Activity (PC-3 [31]): 0.89%; Activity (PC-3 [32]): 0.91%; Activity (PC-3 [33]): 0%; Ratio IC50 (L929 [14]): 4; Ratio IC50 [17]: 6; Ratio IC50 (L929 [19]): 4.7 |
| O=C1C=C(NCc2cn(C[Se]c3ccccc3)nn2)C(=O)c2ccccc21 | 3090 nM | 3990 nM |  |  |  | 3.3 |  | 1890 nM | 970 nM | 3830 nM | 2.2 | 2.3 | 2080 nM | 4.2 | 4750 nM | 3.9 | 1130 nM | 3.5 | 1720 nM | 2.7 | Ratio IC50 (SF-295 [5]): 4.8; Ratio IC50 (SF-295 [16]): 4.1 |
| C#Cc1cccc(NC2C3=C(OC2(C)C)c2ccccc2C(=O)C3=O)c1 (configuration not stated) | 2040 nM | 2160 nM | 1.5 |  | 1.1 | 9.6 | 1.3 | 2530 nM | 2590 nM | 2500 nM | 1.68 | 1.45 | 1860 nM | 10.7 | 2800 nM |  | 260 nM | 8.3 | 1480 nM | 1.89 |  |
| CC1(C)OC2=C(C(=O)c3ccccc3C2=O)C1Nc1cccc(-c2cn(C[Se]c3ccccc3)nn2)c1 (configuration not stated) | 880 nM | 3780 nM | 1.9 | 5.5 | 2.2 | 3.1 | 1.9 | 680 nM | 1080 nM | 3380 nM | 2.6 | 2.9 | 1710 nM | 3 | 3330 nM | 3.1 | 1080 nM | 3.5 | 1280 nM | 2.6 | Ratio IC50 (SF-295 [5]): 3; Ratio IC50 (V79 [6]): 4.2; Ratio IC50 (OVCAR-8 [7]): 4.8; Ratio IC50 (L929 [14]): 3.8; Ratio IC50 (SF-295 [16]): 3.5; Ratio IC50 [17]: 3.7; Ratio IC50 (L929 [19]): 4.9 |
